From ChEMBL document CHEMBL1145524, “Structure-based activity prediction for an enzyme of unknown function” (Nature, 2007) come the findings set out here.

The target in series [1] is T1, Adenosylhomocysteinase (Thermotoga maritima (strain ATCC 43589 / MSB8 / DSM 3109 / JCM 10099)) (UniProt O51933).
T1 sequence (whole entry): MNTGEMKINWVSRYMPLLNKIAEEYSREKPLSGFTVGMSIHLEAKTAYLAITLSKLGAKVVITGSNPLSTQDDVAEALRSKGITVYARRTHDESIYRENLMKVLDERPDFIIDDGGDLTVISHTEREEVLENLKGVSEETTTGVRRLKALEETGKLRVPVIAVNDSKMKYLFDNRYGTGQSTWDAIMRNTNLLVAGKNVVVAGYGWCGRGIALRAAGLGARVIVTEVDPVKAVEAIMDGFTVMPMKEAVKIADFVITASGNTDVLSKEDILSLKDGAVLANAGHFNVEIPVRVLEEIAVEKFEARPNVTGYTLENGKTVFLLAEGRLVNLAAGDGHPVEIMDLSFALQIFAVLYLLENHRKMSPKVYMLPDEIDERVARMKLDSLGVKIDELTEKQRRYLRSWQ
The experiment in a line: (§1) Activity of Thermotoga maritima S-adenosyl-L-homocysteine hydrolase Tm0172 assessed as homocysteine hydrolysis. Summed up:
(§2)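 Tm0172 expressed in E. coli (arabinose induction), heat-treated 65 °C and purified on chelating Sepharose as His-tagged protein. Assay: 100 mM HEPES pH 8.0, 1.0 mM DTNB, 1.0 mM EDTA, 13 μM Tm0172, substrate up to 10 mM, 30 °C. kcat and kcat/Km obtained by fitting initial velocities to the Michaelis–Menten equation.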

Substrate in series [2]: Nc1ncnc2c1ncn2[C@@H]1O[C@H](CSCC[C@H](N)C(=O)O)[C@@H](O)[C@H]1O
Described as §1. The essentials: as §2

Substrate in series [3]: Nc1ncnc2c1ncn2[C@@H]1O[C@H](CSCC[C@H](N)C(=O)O)[C@@H](O)[C@H]1O
The experiment in a line: Ratio of Kcat to Km for Thermotoga maritima S-adenosyl-L-homocysteine hydrolase Tm0172 assessed as homocysteine hydrolysis. The essentials: as §2

Substrate in series [4]: CSC[C@H]1O[C@@H](n2cnc3c(N)ncnc32)[C@H](O)[C@@H]1O
The experiment in a line: (§3) Ratio of Kcat to Km for Thermotoga maritima S-adenosyl-homocysteine deaminase Tm0936 assessed as ammonia production. The essentials:
(§4)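 Recombinant Tm0936 was expressed in E. coli, heat-treated at 65 °C, then purified by anion exchange and gel filtration (Zn-containing). Ammonia release was coupled to glutamate dehydrogenase, with NADH loss read at 340 nm. Assay: 100 mM HEPES pH 8.0, 7.4 mM α-ketoglutarate, 0.4 mM NADH, 6 units GDH, 30 °C. kcat and kcat/Km came from fitting initial velocities versus substrate concentration.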

Substrate in series [5]: Nc1ncnc2c1ncn2[C@@H]1O[C@H](CO)[C@@H](O)[C@H]1O
Described as §3. The essentials:
as §4

Substrate in series [6]: Nc1ncnc2c1ncn2[C@@H]1O[C@H](CSCC[C@H](N)C(=O)O)[C@@H](O)[C@H]1O
The description is as §3. Summed up:
as §4

Substrate in series [7]: CSC[C@H]1O[C@@H](n2cnc3c(N)ncnc32)[C@H](O)[C@@H]1O
The experiment in a line: (§5) Activity of Thermotoga maritima S-adenosyl-homocysteine deaminase Tm0936 assessed as ammonia production. The essentials:
as §4

Substrate in series [8]: Nc1ncnc2c1ncn2[C@@H]1O[C@H](COP(=O)(O)O)[C@@H](O)[C@H]1O
Described as §5. The essentials: as §4

Substrate in series [9]: C[S+](CC[C@H](N)C(=O)[O-])C[C@H]1O[C@@H](n2cnc3c(N)ncnc32)[C@H](O)[C@@H]1O
Described as §5. The essentials: as §4

Substrate in series [10]: Nc1ncnc2c1ncn2[C@@H]1O[C@H](CO)[C@@H](O)[C@H]1O
Described as §5. The essentials:
as §4

Substrate in series [11]: Nc1ncnc2c1ncn2[C@@H]1O[C@H](CSCC[C@H](N)C(=O)O)[C@@H](O)[C@H]1O
The series is described as §5. The essentials:
as §4

In general, kcat refers to the number of substrate molecules converted per active site and unit of time at saturation. With `Nc1ncnc2c1ncn2[C@@H]1O[C@H](CSCC[C@H](N)C(=O)O)[C@@H](O)[C@H]1O`, the kcat in series [1] was 0.004 s⁻¹.

B1: Adenosylhomocysteinase (Thermotoga maritima (strain ATCC 43589 / MSB8 / DSM 3109 / JCM 10099)), O51933 (protein)
chain: T1 sequence (whole entry)
As usually defined, the Km is the concentration of substrate that gives half-maximal velocity. One may read the kcat/Km as the second-order rate constant that governs catalysis at low substrate concentration. For the molecule B1, the Km in series [2] was found to be 21 µM. Moreover, the kcat/Km in series [3] was 1.1 10^2/M/s.

B2: 5-methylthioadenosine/S-adenosylhomocysteine deaminase (Thermotoga maritima (strain ATCC 43589 / MSB8 / DSM 3109 / JCM 10099)), Q9X034 (protein)
chain: MIIGNCLILKDFSSEPFWGAVEIENGTIKRVLQGEVKVDLDLSGKLVMPALFNTHTHAPMTLLRGVAEDLSFEEWLFSKVLPIEDRLTEKMAYYGTILAQMEMARHGIAGFVDMYFHEEWIAKAVRDFGMRALLTRGLVDSNGDDGGRLEENLKLYNEWNGFEGRIFVGFGPHSPYLCSEEYLKRVFDTAKSLNAPVTIHLYETSKEEYDLEDILNIGLKEVKTIAAHCVHLPERYFGVLKDIPFFVSHNPASNLKLGNGIAPVQRMIEHGMKVTLGTDGAASNNSLNLFFEMRLASLLQKAQNPRNLDVNTCLKMVTYDGAQAMGFKSGKIEEGWNADLVVIDLDLPEMFPVQNIKNHLVHAFSGEVFATMVAGKWIYFDGEYPTIDSEEVKRELARIEKELYSS
On to B2, for which the kcat/Km in series [4] was 1.5 10^5/M/s; in series [5] it was 9.2 10^3/M/s; in series [6], 5.8 10^4/M/s. Also, the Km came out at 44 µM in series [7], 250 µM in series [10] and 210 µM in series [11]. Also, the kcat in [7] is 7.2 s⁻¹; in series [8], 1 10^-3/s; in series [9] it was 1 10^-3/s; in series [10], 2.3 s⁻¹; in [11], 12.2 s⁻¹.
